Tests used:
site IQ = settings: without affecting energy metabolism; cited from earlier work
[1] = Mitochondrial respiration; assay type: biochemical, rat
Method in brief: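 Seahorse XF24 with 0.5–6 μg rat muscle mitochondrial protein per well, in MAS buffer with 0.3% BSA. Substrate: 5 mM succinate + 4 μM rotenone. State 2 measured with and without compound, then 5 mM ADP (state 3), then 1 μg/ml oligomycin (state 4o). Each compound tested at least three times per substrate.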

[2] = cited from earlier work
site IIIQo = settings: cited from earlier work
[3] = target: site IIIQo of mitochondrial complex III (Rattus norvegicus, UniProt P00159+P20788); assay: Endpoint H2O2 production assays; assay type: biochemical; settings: dose-response in two ΔΨm and six H2O2 endpoint assays
Method in brief: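 Freshly isolated rat skeletal-muscle mitochondria, H2O2 read by Amplex UltraRed/HRP fluorescence. Site conditions: IIIQo, 0.5 or 5 mM succinate + 4 μM rotenone + 2.5 μM antimycin A; IQ, 5 mM succinate; IIF, 0.1 mM succinate + rotenone, antimycin A, 2 μM myxothiazol. Other assays: IF/matrix DH, glycerol phosphate (mGPDH), and two ΔΨm assays. 30-min endpoints normalised to DMSO and inhibitor controls, as % change.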

HIF-1α = assay: Hypoxia-induced HIF-1α accumulation; assay type: cell-based, human; settings: HEK-293 cells, 3.5 h hypoxia; 2 μM
Method in brief: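 HEK-293 cells, 15,000/well, grown 48 h. Medium then swapped for medium pre-equilibrated overnight at 1% or atmospheric O2. Compounds, 100 μM CoCl2 or 2 μM myxothiazol were pre-equilibrated 1 h in that medium and added at the switch. 3.5 h at 1% O2. Cells rinsed in ice-cold PBS, lysed in Laemmli buffer, frozen −80°C. n = 3 biological replicates; one-way ANOVA.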

SMILES: O=[N+]([O-])c1ccc(Oc2ccc(S(=O)(=O)NC3CCCCC3)cc2)cc1 [CN-POBS]
- Electron leak to O2 at site IQ (site IQ): suppresses

SMILES: C/C1=C\C[C@]2(C)C(=O)C(O)=C([C@H](C)CO)[C@H]2C/C=C(\C)[C@@H](O)CC/C(C)=C/CC1 [Terpestacin]
- Effect on mitochondrial respiration / oxidative phosphorylation ([1]; 10 – 30 μM, succinate plus rotenone): evidence of uncoupling and inhibition of oxidative phosphorylation
- Effect on mitochondrial polarization [2]: depolarizes
- Site IIIQo ROS production and hypoxic signaling (site IIIQo; without altering basal respiration): inhibited
- Selectivity for site IIIQo superoxide production [3]: not selective

SMILES: CCCCCC[C@H]1C(=O)O[C@H](C)[C@H](NC(=O)c2cccc(NC=O)c2O)C(=O)O[C@@H](C)[C@@H]1OC(=O)CC(C)C [antimycin A]
- HIF-1α induction during hypoxia (site IIIQo): increased
- ROS production during hypoxia (site IIIQo): increased

SMILES: CO/C(=C/C(N)=O)[C@H](C)[C@H](/C=C/c1csc(-c2csc([C@@H](C)/C=C/C=C/C(C)C)n2)n1)OC [myxothiazol]
- Effect on mitochondrial respiration ([1]; 0.08 μM (5x IC50 against site IIIQo), succinate and rotenone): potent effect
- Effect on HIF-1α stabilization (HIF-1α): prevented HIF-1α stabilization
- HIF-1α induction during hypoxia (site IIIQo): blocked
- ROS production during hypoxia (site IIIQo): decreased

— publication PMC4618194 (Nature chemical biology, 2015)
